Measurements taken from ChEMBL document CHEMBL4049423, “Discovery of Novel 1,4-Diacylpiperazines as Selective and Cell-Active eIF4A3 Inhibitors” (J Med Chem, 2017).

Assays:
[1] = biological target: T1, Eukaryotic initiation factor 4A-III (Homo sapiens, UniProt P38919); assay: Inhibition of MLN51-induced full-length human recombinant His6-tagged eIF4A3 RNA dependent ATPase activity expressed in Escherichia coli BL21(DE3) using single stranded poly(U) RNA as substrate after 30 mins by ADP-Glo luminescence assay
T1 sequence (P38919 whole entry): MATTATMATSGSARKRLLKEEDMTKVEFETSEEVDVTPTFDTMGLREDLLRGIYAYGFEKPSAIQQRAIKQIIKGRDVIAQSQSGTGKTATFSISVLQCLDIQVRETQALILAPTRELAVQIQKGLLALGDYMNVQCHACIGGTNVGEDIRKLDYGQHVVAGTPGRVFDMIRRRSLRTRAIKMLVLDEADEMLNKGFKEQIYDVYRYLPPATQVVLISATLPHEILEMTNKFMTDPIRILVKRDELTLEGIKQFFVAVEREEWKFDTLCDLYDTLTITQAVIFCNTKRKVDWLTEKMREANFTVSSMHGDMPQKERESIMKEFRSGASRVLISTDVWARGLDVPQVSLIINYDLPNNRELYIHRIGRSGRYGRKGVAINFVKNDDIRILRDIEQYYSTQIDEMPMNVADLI
Procedure, shortened: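 ADP-Glo luminescence read-out with 150 nM eIF4A3 plus an equimolar amount of MLN51. Substrates were 35 μM ATP and 1.5 μg/mL poly(U), both at Km. Buffer: 20 mM Tris-HCl pH 7.5, 2.5 mM MgCl2, 100 mM KCl, 1 mM DTT, 0.01% Tween20. Enzyme was added last to start the reaction, then incubated 30 min at room temperature. No-enzyme wells were taken as 100% inhibition and the complete reaction as 0%.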

[2] = biological target: T1, Eukaryotic initiation factor 4A-III; assay: Inhibition of eIF4A3 (unknown origin) expressed in HEK293T cells assessed as NMD suppression at 10 uM after 6 hrs by luciferase reporter gene assay relative to control; type: cell-based
Procedure, shortened: (§1)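 HEK293T cells were co-transfected (Lipofectamine LTX) with the pGL4.12 SV40-Luc2CP-BGG NMD reporter and a pRL-TK renilla control. After 24 h of transfection, cells were treated with compound for 6 h. Firefly/renilla luciferase ratio was measured by dual-luciferase assay and normalized to DMSO-treated cells, n = 2.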

[3] = biological target: T1, Eukaryotic initiation factor 4A-III; assay: Inhibition of eIF4A3 (unknown origin) expressed in HEK293T cells assessed as NMD suppression at 3 uM after 6 hrs by luciferase reporter gene assay relative to control; type: cell-based; procedure, shortened: as §1
[4] = biological target: Eukaryotic initiation factor 4A-I (Homo sapiens, UniProt P60842); assay: Inhibition of eIF4G-induced full-length human recombinant His6-tagged eIF4A1 RNA dependent ATPase activity expressed in Escherichia coli BL21(DE3) using single stranded poly(U) RNA as substrate after 40 mins by ADP-Glo luminescence assay
Sequence of Eukaryotic initiation factor 4A-I (P60842 whole entry): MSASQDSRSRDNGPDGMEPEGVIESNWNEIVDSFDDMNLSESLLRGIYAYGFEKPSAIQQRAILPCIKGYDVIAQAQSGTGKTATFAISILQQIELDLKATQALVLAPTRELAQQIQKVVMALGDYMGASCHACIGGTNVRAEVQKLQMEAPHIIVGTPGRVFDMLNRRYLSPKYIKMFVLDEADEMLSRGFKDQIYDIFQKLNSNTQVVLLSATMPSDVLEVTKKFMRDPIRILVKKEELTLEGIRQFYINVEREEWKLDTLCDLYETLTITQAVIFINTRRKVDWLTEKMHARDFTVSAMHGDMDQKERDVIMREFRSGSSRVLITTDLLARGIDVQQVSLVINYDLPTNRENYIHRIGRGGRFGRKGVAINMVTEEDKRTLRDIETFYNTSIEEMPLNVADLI
Procedure, shortened: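 100 nM eIF4A1 with equimolar eIF4B and eIF4G, 35 μM ATP and 1.5 μg/mL poly(U), both at Km. Buffer: Tris-HCl pH 7.5, MgCl2, KCl, DTT, Tween20. The reaction was started with enzyme and run 40 min at room temperature, with ADP read by ADP-Glo luminescence. No-enzyme wells were set as 100% inhibition.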

[5] = biological target: Eukaryotic initiation factor 4A-II (Homo sapiens, UniProt Q14240); assay: Inhibition of eIF4G-induced human recombinant His6-tagged eIF4A2 RNA dependent ATPase activity using single stranded poly(U) RNA as substrate after 40 mins by ADP-Glo luminescence assay
Sequence of Eukaryotic initiation factor 4A-II (Q14240 whole entry): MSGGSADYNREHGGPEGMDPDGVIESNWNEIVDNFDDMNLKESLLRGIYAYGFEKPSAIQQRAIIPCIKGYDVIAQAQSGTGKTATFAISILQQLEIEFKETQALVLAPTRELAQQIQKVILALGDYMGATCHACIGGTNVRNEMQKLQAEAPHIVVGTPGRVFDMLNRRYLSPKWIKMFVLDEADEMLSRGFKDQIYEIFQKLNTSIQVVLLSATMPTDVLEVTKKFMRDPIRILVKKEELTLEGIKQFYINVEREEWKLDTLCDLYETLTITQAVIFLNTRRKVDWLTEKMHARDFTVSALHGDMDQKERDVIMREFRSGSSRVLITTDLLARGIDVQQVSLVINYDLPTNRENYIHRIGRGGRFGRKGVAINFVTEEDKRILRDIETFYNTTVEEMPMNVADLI
Procedure, shortened: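 eIF4A2 was a purchased His-tagged human protein, used at 100 nM with equimolar eIF4B and eIF4G. Substrates were 20 μM ATP and 3.0 μg/mL poly(U), both at Km. The reaction was started with enzyme in Tris-HCl pH 7.5/MgCl2/KCl/DTT/Tween20 buffer and run 40 min at room temperature. ADP-Glo read-out, with the no-enzyme control set as 100% inhibition.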

[6] = biological target: T2, ATP-dependent RNA helicase DHX29 (Homo sapiens, UniProt Q7Z478); assay: Inhibition of human recombinant full-length FLAG-His-tagged DHX29 RNA dependent ATPase activity expressed in baculovirus infected Sf9 insect cells using single stranded poly(U) RNA as substrate after 30 mins by ADP-Glo luminescence assay
T2 sequence (Q7Z478 whole entry): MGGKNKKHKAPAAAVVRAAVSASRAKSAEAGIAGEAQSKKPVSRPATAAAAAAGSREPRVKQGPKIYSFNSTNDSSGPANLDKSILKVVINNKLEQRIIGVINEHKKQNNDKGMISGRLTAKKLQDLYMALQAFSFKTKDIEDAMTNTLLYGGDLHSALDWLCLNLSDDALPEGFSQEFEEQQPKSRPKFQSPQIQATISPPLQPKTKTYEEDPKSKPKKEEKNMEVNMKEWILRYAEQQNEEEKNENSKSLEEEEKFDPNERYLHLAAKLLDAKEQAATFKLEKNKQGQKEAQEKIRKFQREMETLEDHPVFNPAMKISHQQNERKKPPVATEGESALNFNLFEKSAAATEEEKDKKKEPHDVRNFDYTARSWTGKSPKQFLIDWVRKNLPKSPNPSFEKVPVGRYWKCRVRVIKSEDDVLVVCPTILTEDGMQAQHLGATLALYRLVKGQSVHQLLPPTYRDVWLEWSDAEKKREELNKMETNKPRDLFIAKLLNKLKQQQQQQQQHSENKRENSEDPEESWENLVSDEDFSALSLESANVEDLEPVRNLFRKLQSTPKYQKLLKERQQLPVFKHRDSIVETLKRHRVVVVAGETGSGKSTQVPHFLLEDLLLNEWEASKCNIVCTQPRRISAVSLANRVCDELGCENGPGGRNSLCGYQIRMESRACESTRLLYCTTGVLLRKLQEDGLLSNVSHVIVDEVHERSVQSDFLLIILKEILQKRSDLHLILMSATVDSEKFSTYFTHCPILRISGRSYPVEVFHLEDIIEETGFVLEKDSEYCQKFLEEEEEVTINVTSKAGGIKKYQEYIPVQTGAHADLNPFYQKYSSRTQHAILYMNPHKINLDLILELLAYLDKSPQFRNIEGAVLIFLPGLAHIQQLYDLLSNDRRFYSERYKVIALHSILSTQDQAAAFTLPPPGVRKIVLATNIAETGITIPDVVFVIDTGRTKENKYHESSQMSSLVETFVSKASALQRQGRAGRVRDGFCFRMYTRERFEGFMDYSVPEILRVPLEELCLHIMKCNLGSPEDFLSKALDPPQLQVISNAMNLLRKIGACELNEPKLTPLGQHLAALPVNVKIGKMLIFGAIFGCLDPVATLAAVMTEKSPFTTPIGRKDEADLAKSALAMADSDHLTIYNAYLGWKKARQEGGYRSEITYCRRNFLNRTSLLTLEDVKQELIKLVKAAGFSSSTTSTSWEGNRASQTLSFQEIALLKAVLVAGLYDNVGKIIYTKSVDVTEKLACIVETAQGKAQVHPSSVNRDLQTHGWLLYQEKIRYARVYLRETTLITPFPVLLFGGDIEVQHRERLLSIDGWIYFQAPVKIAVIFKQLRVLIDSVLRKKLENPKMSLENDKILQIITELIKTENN
Procedure, shortened: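 DHX29 was Ni-NTA and Superdex 200 purified and used at 6.4 nM. Substrates were 30 μM ATP and 1.8 μg/mL poly(U), both at Km. Run in pH 7.5 Tris/MgCl2/KCl/DTT/Tween20 buffer, started with enzyme, 30 min at room temperature. ADP detected by ADP-Glo luminescence, with no-enzyme wells as 100% inhibition.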

[7] = biological target: U5 small nuclear ribonucleoprotein 200 kDa helicase (Homo sapiens, UniProt O75643); assay: Inhibition of human recombinant full-length His-tagged BRR2 RNA dependent ATPase activity expressed in baculovirus infected Sf9 insect cells using single stranded poly(U) RNA as substrate after 30 mins by ADP-Glo luminescence assay
Sequence of U5 small nuclear ribonucleoprotein 200 kDa helicase (O75643 whole entry): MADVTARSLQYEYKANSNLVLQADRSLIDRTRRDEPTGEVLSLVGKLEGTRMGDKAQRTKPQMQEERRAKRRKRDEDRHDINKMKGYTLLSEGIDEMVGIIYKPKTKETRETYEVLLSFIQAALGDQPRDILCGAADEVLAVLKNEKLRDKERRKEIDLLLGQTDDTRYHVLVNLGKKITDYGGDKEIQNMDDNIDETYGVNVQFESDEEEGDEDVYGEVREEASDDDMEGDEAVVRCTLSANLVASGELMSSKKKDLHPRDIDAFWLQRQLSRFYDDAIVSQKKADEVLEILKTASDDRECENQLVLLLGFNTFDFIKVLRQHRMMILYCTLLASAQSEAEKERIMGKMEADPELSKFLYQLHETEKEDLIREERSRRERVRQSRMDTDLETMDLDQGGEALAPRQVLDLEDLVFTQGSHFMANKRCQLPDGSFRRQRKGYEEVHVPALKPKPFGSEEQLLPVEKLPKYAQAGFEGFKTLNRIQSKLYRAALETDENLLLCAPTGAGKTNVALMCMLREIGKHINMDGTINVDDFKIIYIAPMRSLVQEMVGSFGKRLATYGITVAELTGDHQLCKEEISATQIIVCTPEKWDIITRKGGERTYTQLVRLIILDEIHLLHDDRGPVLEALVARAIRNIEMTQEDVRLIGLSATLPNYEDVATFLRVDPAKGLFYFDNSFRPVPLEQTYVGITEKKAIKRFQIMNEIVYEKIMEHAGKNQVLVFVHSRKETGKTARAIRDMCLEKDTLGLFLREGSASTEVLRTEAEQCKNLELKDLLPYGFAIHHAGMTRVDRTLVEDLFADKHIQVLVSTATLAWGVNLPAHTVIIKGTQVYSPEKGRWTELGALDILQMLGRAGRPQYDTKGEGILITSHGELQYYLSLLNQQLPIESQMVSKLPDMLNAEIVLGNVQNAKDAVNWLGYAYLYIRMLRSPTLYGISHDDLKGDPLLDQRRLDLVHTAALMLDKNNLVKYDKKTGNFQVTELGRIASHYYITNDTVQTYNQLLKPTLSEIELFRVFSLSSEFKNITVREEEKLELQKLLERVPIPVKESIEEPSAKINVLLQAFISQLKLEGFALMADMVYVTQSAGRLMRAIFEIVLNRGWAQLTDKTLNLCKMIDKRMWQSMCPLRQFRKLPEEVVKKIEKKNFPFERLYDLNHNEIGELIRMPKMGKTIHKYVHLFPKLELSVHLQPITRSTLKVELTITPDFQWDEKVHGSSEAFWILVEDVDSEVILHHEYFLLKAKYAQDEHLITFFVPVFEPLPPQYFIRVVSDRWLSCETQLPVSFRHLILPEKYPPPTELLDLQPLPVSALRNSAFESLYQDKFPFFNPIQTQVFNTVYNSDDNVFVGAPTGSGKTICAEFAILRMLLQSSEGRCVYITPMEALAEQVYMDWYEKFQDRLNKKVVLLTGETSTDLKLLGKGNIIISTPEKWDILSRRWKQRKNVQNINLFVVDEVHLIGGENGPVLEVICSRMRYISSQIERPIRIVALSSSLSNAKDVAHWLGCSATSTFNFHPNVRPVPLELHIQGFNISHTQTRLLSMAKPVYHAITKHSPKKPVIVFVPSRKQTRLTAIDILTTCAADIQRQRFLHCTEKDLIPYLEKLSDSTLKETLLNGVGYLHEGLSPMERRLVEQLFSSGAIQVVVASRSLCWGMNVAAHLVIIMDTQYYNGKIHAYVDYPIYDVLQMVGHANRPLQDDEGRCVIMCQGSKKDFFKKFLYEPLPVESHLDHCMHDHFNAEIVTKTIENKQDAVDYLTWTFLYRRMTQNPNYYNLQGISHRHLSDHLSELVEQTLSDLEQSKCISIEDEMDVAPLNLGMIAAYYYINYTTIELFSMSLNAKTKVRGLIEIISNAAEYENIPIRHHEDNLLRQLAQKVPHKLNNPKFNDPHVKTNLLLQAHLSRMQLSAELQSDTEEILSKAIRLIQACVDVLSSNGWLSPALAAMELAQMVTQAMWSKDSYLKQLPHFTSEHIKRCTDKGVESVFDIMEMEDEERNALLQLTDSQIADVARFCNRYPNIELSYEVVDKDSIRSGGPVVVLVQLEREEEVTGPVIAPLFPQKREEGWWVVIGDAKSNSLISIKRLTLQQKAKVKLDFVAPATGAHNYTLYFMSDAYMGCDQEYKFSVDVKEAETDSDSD
Procedure, shortened: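 BRR2 was Ni-NTA and gel-filtration purified and used at 6.25 nM. Substrates were 20 μM ATP and 2.5 μg/mL poly(U), both at Km. Buffer: 20 mM Tris-HCl pH 7.5, 2.5 mM MgCl2, 100 mM KCl, 1 mM DTT, 0.01% Tween20. Started with enzyme and incubated 30 min at room temperature, with ADP-Glo luminescence read-out.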

[8] = biological target: T1, Eukaryotic initiation factor 4A-III; assay: Binding affinity to full-length human recombinant His6-tagged eIF4A3 expressed in Escherichia coli BL21(DE3) by surface plasmon resonance assay
Procedure, shortened: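 eIF4A3 immobilized on CM7 chip by amine coupling (5000–10 000 RU) in HBS-P+ with 1 mM DTT. Binding run at 25 °C in 20 mM Tris-HCl pH 8.0, 150 mM NaCl, 0.2 mM TCEP, 0.02% P20, 1−2% DMSO. Compound injected at 6−12 concentrations for 60−120 s at 50 μL/min, dissociation followed 120−1200 s. Sensorgrams double-referenced, globally fitted to 1:1 model.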

[9] = biological target: T1, Eukaryotic initiation factor 4A-III; assay: Binding affinity to full-length human recombinant His6-tagged eIF4A3 expressed in Escherichia coli BL21(DE3) assessed as association rate constant by surface plasmon resonance assay
Procedure, shortened: (§2)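 eIF4A3 amine-coupled to a CM7 sensor chip (5000–10 000 RU) in HBS-P+ with 1 mM DTT. Binding was run at 25 °C in 20 mM Tris-HCl pH 8.0, 150 mM NaCl, 0.2 mM TCEP, 0.02% P20 and 1–2% DMSO. Compound series of 6–12 concentrations were injected for 60–120 s at 50 μL/min, with dissociation followed for 120–1200 s. Sensorgrams were double-referenced and globally fitted to a 1:1 model.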

[10] = biological target: T1, Eukaryotic initiation factor 4A-III; assay: Binding affinity to full-length human recombinant His6-tagged eIF4A3 expressed in Escherichia coli BL21(DE3) assessed as dissociation rate constant by surface plasmon resonance assay; procedure, shortened: as §2
[11] = biological target: T1, Eukaryotic initiation factor 4A-III; assay: Binding affinity to full-length human recombinant His6-tagged eIF4A3 expressed in Escherichia coli BL21(DE3) assessed as dissociation half life by surface plasmon resonance assay; procedure, shortened: as §2

Cc1c(C(=O)N2CCN(C(=O)c3ccc(Br)cc3)[C@@H](c3ccc(Cl)cc3)C2)cnn1-c1cccc(C#N)c1
IC50 [1]: 0.26 µM | fold change (FC) [2]: 3.69 | fold change (FC) [3]: 2.72 | IC50 [4]: > 100 µM | IC50 [5]: > 100 µM | IC50 [6]: > 100 µM | IC50 [7]: > 100 µM | Kd [8]: 0.043 µM | K [9]: 1.6 ×10⁴ /M/s | K [10]: 6.9 ×10⁻⁴ /s | T1/2 [11]: 16.8 min
